Columns and labels:
Mustela putorius furo [1] = assay: Minimum intravenous effective dose required to inhibit jejunal motility in ferrets; assay type: functional
Outline: (§1)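 Anesthetized male ferrets (800–1200 g), fasted 24 h before surgery, dosed iv. Spontaneous jejunal motility recorded manometrically via catheters inserted into jejunum. Value is minimum effective (threshold) dose inhibiting motility; each animal its own control; number of determinations recorded, SEM given when replicates differed.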

Mustela putorius furo [2] = assay: Intravenous effective dose required to produce a 1 mV increase in transmural potential difference in ferrets (GI side effect); assay type: functional
Outline: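 Anesthetized male ferrets (800–1200 g), fasted 24 h before surgery, dosed iv. Transmural potential difference across jejunal wall measured with calomel half-cells and salt bridges (one in luminal fluid, other via wick electrode in serosal fluid) to an electrometer. Value is dose giving >1 mV rise in potential difference; each animal its own control.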

Mus musculus = assay: Analgesic activity measured using mouse writhing antinociceptive assay after subcutaneous administration; assay type: functional; settings: sc
Outline: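 Male Cr1:CF1 mice, groups of 5–10, given vehicle or compound sc; 25 min later 0.5% acetic acid ip. Writhes per mouse counted in individual chambers 5–10 min after acid (30–35 min post-dose), expressed as mean writhes over 5 min. ED50 from linear regression.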

[3] = biological target: Muscarinic acetylcholine receptor; assay: Binding affinity against Muscarinic acetylcholine receptors using [3H]oxotremorine-M as radioligand in rat cortex
Outline: (§2)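 Rat cortex radioligand displacement with [³H]oxotremorine-M, which labels the agonist conformational state of muscarinic receptors without subtype selectivity. Affinity is reported as Ki (nM) ± SEM.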

[4] = Mean plasma concentration measured 1 h following an oral dose of 30 mg/kg; assay type: ADME, organism-based; design: dose 30 mg/kg, route oral
Outline: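 Rats dosed orally at 30 mg/kg; parent compound plasma concentration measured 1 h after dosing, reported as mean.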

Mustela putorius furo [5] = assay: Minimum intravenous effective dose required to inhibit spontaneous motility in ferrets; assay type: functional; outline: as §1
[6] = biological target: Muscarinic acetylcholine receptor; assay: Binding affinity against Muscarinic acetylcholine receptor using [3H]oxotremorine-M as radioligand in rat cortex; outline: as §2

| Compound | Dose (Mustela putorius furo [1]) [µg/kg] | ED (1mV) (Mustela putorius furo [2]) [µg/kg] | ED50 (Mus musculus) [mg/kg] | Ki [3] [nM] | concentration at 1 h [4] [ng/mL] | ED50 (Mustela putorius furo [5]) [µg/kg] | Ki [6] [nM] |
| --- | --- | --- | --- | --- | --- | --- | --- |
| CCCCOc1nsnc1C1=CCCN(C)C1 | 3 | 7 | 0.41 | 1.4 |  |  |  |
| CCCCSc1nccnc1C1CN2CCC1CC2 (configuration not stated) | 3 | 30 | 3.2 | 0.5 |  |  |  |
| FC(F)(F)CCCSc1nsnc1[C@H]1CN2CCC[C@H]1C2 |  | 15 | 0.1 | 0.42 | 805 | 0.17 |  |
| FC(F)(F)CCCCSc1nsnc1[C@@H]1CN2CCC[C@@H]1C2 | 1 | 10 | 0.07 | 0.24 |  |  |  |
| FC(F)(F)CCCSc1nsnc1[C@H]1CN2CCC[C@@H]1C2 |  | >30 | 1.8 | 9.6 |  | 5.3 |  |
| CN1CCC=C(c2nsnc2SCCCc2cccs2)C1 | 30 | 30 | > 10 | 10 |  |  |  |
| CCCCCCSc1nsnc1C1=CCCN(CC)C1 | >30 | >30 | > 10 | 18 |  |  |  |
| CCCCSc1nsnc1C1=CCCNC1 | 30 | 30 | 0.14 | 3.5 |  |  |  |
| C=CCCCCOc1nsnc1C1=CCCN(C)C1 | 30 | 3 | 0.9 | 3 |  |  |  |
| FC(F)(F)CCSc1nsnc1[C@@H]1CN2CCC[C@@H]1C2 | 3 | 10 | 0.1 | 0.44 |  |  |  |
| FC(F)(F)CCCSc1nsnc1[C@@H]1CN2CCC[C@H]1C2 |  | >30 | > 10 | 25 |  | 4.7 |  |
| CN1CCC=C(c2nsnc2SCCCc2ccccc2)C1 | 10 | 30 | > 10 | 1 |  |  |  |
| CCCCCCSc1nccnc1C1CN2CCC1CC2 (configuration not stated) | >30 | >30 | 2.3 | 4 |  |  |  |
| CCCCSc1nsnc1[C@@H]1CN2CCC[C@@H]1C2 | 1 | 1 | 0.19 | 0.45 | 21 |  |  |
| FC(F)(F)CCCSc1nsnc1[C@@H]1CN2CCC[C@@H]1C2 |  | 2 | 0.35 | 0.33 |  | 17 |  |
| CCCCSc1nsnc1C1CN2CCCC1C2 (racemic) | 1 | 1 | 0.03 | 0.36 |  |  |  |
| FC(F)(F)CCCSc1nsnc1C1CN2CCCC1C2 (racemic) | 1 | 30 | 0.1 |  |  |  | 0.4 |
| CC(C)CCCSc1nsnc1C1CN2CCCC1C2 (racemic) | 30 | 3 | 0.95 | 0.91 |  |  |  |
| CN1[C@@H]2CC[C@H]1C[C@@H](OC(=O)C(CO)c1ccccc1)C2 (some centres not stated) [ATROPINE] |  | >30 | > 30 |  |  | 0.73 |  |
| CN1CC[C@]23c4c5ccc(O)c4O[C@H]2[C@@H](O)C=C[C@H]3[C@H]1C5 [MORPHINE] |  |  | 0.3 |  |  |  |  |
| CCCCSc1nsnc1C1CN2CCC1CC2 (configuration not stated) [VEDACLIDINE] | 3 | 10 | 0.19 | 0.4 |  |  |  |
